For 14 compounds, Activity and IC50 results are on record in ChEMBL document CHEMBL3414513, “Synthesis and biological evaluation of betulonic acid derivatives as antitumor agents” (Eur J Med Chem, 2015).

As usually defined, the IC50 is the concentration that gives 50% inhibition. Low values mean greater potency in that assay, high ones weaker potency in that assay.

SMILES strings stand for the structures. Where only a bound is given, the exact number is not on record here.

Common to all, as to assay type: functional, cell-based
In one assay the test system is A-375. Nature of the assay: Cytotoxicity against human A375 cells after 72 hrs by MTT assay. To be noted: for IC50: A-375, 72 h. Summed up: (§1)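 Cancer lines grown in RPMI 1640 with 10% heat-inactivated FBS, 37 °C, 5% CO2. Cells trypsinized at 80-90% confluence, seeded at 2×10^3/well overnight, then given compounds (DMSO stocks diluted in medium) at various concentrations for 72 h at 37 °C. Controls: 0.1% DMSO negative, adriamycin positive. MTT (5 mg/ml) added for 4 h, formazan dissolved in SDS 12 h, A595 read. IC50 from dose-response curves.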
A general note: Tetrazolium dyes change colour on reduction, which living cells bring about.

The subject of the next assay is PC-3. As to the kind of experiment: (§2) Cytotoxicity against human PC3 cells after 72 hrs by MTT assay. An outline of the steps: (§3)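 Cells trypsinized at 80-90% confluence, seeded at 2×10^3/well overnight, then given compounds (DMSO stocks diluted in medium) at various concentrations for 72 h at 37 °C. Controls: 0.1% DMSO negative, adriamycin positive. MTT (5 mg/ml) added for 4 h, formazan dissolved in SDS 12 h, A595 read. IC50 from dose-response curves.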

The nature of assay [1]: as §2. To be noted: PC-3, 72 h. Summed up:
as §3

The next assay relates to MCF7. As to the kind of experiment: Cytotoxicity against human MCF7 cells after 72 hrs by MTT assay. Particulars: for IC50: MCF7, 72 h. An outline of the steps:
as §1

The next assay relates to Bcap37. Nature of the assay: Cytotoxicity against human Bcap37 cells after 72 hrs by MTT assay. Particulars: for IC50: Bcap37, 72 h. An outline of the steps: as §1
The test system of a further assay is MGC-803. Nature of the assay: Cytotoxicity against human MGC803 cells after 72 hrs by MTT assay. Particulars: for IC50: MGC-803, 72 h. Summed up: as §1

On to `C=C(C)[C@@H]1CC[C@]2(C(=O)OCCCCN3CCOCC3)CC[C@]3(C)[C@H](CC[C@@H]4[C@@]5(C)CCC(=O)C(C)(C)[C@@H]5CC[C@]43C)[C@@H]12`, for which the Activity entry in the assay with A-375, with PC-3, in the assay on MCF7, with Bcap37 and in the assay with MGC-803 was “Dose-dependent effect” throughout. In addition, the IC50 is 6.8 µM with A-375; 7.2 µM in assay [1]; 8.5 µM in the assay on MCF7; 5.2 µM in the assay on Bcap37; 5.6 µM in the assay on MGC-803.

In the case of `C=C(C)[C@@H]1CC[C@]2(C(=O)OCCN3CCN(C(=O)/C=C/c4ccccc4)CC3)CC[C@]3(C)[C@H](CC[C@@H]4[C@@]5(C)CCC(=O)C(C)(C)[C@@H]5CC[C@]43C)[C@@H]12`, the Activity entry with A-375, in the assay with PC-3, in the assay on MCF7, with Bcap37 and with MGC-803 was “Dose-dependent effect” each time. The IC50 with A-375 was determined as 9.3 µM; in assay [1], 11 µM; with MCF7 it was 7.3 µM; with Bcap37, 9.4 µM; in the assay with MGC-803, 13.4 µM.

On to `C=C(C)[C@@H]1CC[C@]2(C(=O)OCCBr)CC[C@]3(C)[C@H](CC[C@@H]4[C@@]5(C)CCC(=O)C(C)(C)[C@@H]5CC[C@]43C)[C@@H]12`, for which the Activity result with A-375, in the assay with PC-3, in the assay on MCF7, in the assay with Bcap37 and with MGC-803 was “Dose-dependent effect” throughout. In addition, the IC50 (in the assay with A-375; in assay [1]; in the assay with MCF7; in the assay with Bcap37; in the assay with MGC-803) was greater than 20 µM each time.

For `C=C(C)[C@@H]1CC[C@]2(C(=O)OCCN3CCN(C(=O)c4c(F)cccc4Cl)CC3)CC[C@]3(C)[C@H](CC[C@@H]4[C@@]5(C)CCC(=O)C(C)(C)[C@@H]5CC[C@]43C)[C@@H]12`, the Activity result in the assay on A-375, in the assay on PC-3, in the assay with MCF7, with Bcap37 and in the assay with MGC-803 was “Dose-dependent effect” in each case. Besides, the IC50 in the assay on A-375 came out at 8.4 µM; in assay [1], 9.3 µM; in the assay on MCF7, 8.1 µM; in the assay with Bcap37 it was 7.5 µM; in the assay on MGC-803, 5.3 µM.

For `C=C(C)[C@@H]1CC[C@]2(C(=O)O)CC[C@]3(C)[C@H](CC[C@@H]4[C@@]5(C)CCC(=O)C(C)(C)[C@@H]5CC[C@]43C)[C@@H]12` [BETUNOLIC ACID], the Activity entry with A-375, in the assay with PC-3, with MCF7 and in the assay on Bcap37 was “Dose-dependent effect” each time. The IC50 in the assay with A-375 is 28.9 µM; in assay [1] it was 13.9 µM; in the assay with MCF7, 18.2 µM; with Bcap37 it was 25.7 µM; in the assay on MGC-803, 17.7 µM.

With `C=C(C)[C@@H]1CC[C@]2(C(=O)OCCN3CCN(C(=O)c4c(Cl)cccc4Cl)CC3)CC[C@]3(C)[C@H](CC[C@@H]4[C@@]5(C)CCC(=O)C(C)(C)[C@@H]5CC[C@]43C)[C@@H]12`, the Activity entry in the assay on A-375, in the assay on PC-3, in the assay with MCF7, with Bcap37 and in the assay with MGC-803 was “Dose-dependent effect” each time. Moreover, the IC50 was 17.4 µM with A-375; 14.1 µM in assay [1]; 10.8 µM in the assay on MCF7; greater than 20 µM with Bcap37; 16.6 µM in the assay on MGC-803.

Consider `C=C(C)[C@@H]1CC[C@]2(C(=O)OCCN(CC)CC)CC[C@]3(C)[C@H](CC[C@@H]4[C@@]5(C)CCC(=O)C(C)(C)[C@@H]5CC[C@]43C)[C@@H]12`, for which the Activity entry in the assay on A-375, in the assay on PC-3, in the assay with MCF7, with Bcap37 and with MGC-803 was “Dose-dependent effect” each time. For the same compound, the IC50 in the assay on A-375 worked out at 14.3 µM; in assay [1], 10.1 µM; in the assay on MCF7, 12.8 µM; in the assay with Bcap37, 15.6 µM; in the assay with MGC-803 it was 11.7 µM.

Regarding `C=C(C)[C@@H]1CC[C@]2(C(=O)OCCCBr)CC[C@]3(C)[C@H](CC[C@@H]4[C@@]5(C)CCC(=O)C(C)(C)[C@@H]5CC[C@]43C)[C@@H]12`, the Activity entry in the assay with A-375, in the assay on PC-3, with MCF7, in the assay on Bcap37 and with MGC-803 was “Dose-dependent effect” in each case. The IC50 (in the assay on A-375; in assay [1]; with MCF7; in the assay on Bcap37; in the assay on MGC-803) was greater than 20 µM in each case.

Take `COc1cccc2c1C(=O)c1c(O)c3c(c(O)c1C2=O)C[C@@](O)(C(=O)CO)C[C@@H]3O[C@H]1C[C@H](N)[C@H](O)[C@H](C)O1` [DOXORUBICIN]: the Activity entry in the assay with A-375, with PC-3, with Bcap37 and with MGC-803 was “Dose-dependent effect” throughout. The IC50 with A-375 turned out to be 1 µM; in the assay on MCF7, 1.35 µM; in the assay on Bcap37 it was 1.2 µM.

In the case of `C=C(C)[C@@H]1CC[C@]2(C(=O)OCCN3CCCCC3)CC[C@]3(C)[C@H](CC[C@@H]4[C@@]5(C)CCC(=O)C(C)(C)[C@@H]5CC[C@]43C)[C@@H]12`, the Activity result with A-375, in the assay with PC-3, in the assay on MCF7, in the assay with Bcap37 and in the assay on MGC-803 was “Dose-dependent effect” throughout. For the same compound, the 50% inhibitory concentration (IC50) in the assay with A-375 amounted to 17.1 µM; in assay [1], 18.8 µM; with MCF7 it was 16 µM; in the assay on Bcap37, 16.9 µM; in the assay with MGC-803, 12.5 µM.

With `C=C(C)[C@@H]1CC[C@]2(C(=O)OCCCN3CCOCC3)CC[C@]3(C)[C@H](CC[C@@H]4[C@@]5(C)CCC(=O)C(C)(C)[C@@H]5CC[C@]43C)[C@@H]12`, the Activity result in the assay on A-375, with PC-3, in the assay with MCF7, in the assay on Bcap37 and with MGC-803 was “Dose-dependent effect” each time. The IC50 in the assay on A-375 is 8.6 µM; in assay [1], 6.6 µM; in the assay on MCF7 it was 9.3 µM; with Bcap37, 7.2 µM; in the assay on MGC-803, 5.6 µM.

`C=C(C)[C@@H]1CC[C@]2(C(=O)OCCN3CCCC3)CC[C@]3(C)[C@H](CC[C@@H]4[C@@]5(C)CCC(=O)C(C)(C)[C@@H]5CC[C@]43C)[C@@H]12`: the Activity entry with A-375, with PC-3, in the assay with MCF7, in the assay on Bcap37 and in the assay on MGC-803 was “Dose-dependent effect” throughout. In addition, the IC50 in the assay on A-375 was found to be 9.7 µM; in assay [1] it was 12.3 µM; in the assay on MCF7, 9.4 µM; in the assay with Bcap37, 10.2 µM; in the assay on MGC-803 it was 10.8 µM.

As to `C=C(C)[C@@H]1CC[C@]2(C(=O)OCCCN3CCCCC3)CC[C@]3(C)[C@H](CC[C@@H]4[C@@]5(C)CCC(=O)C(C)(C)[C@@H]5CC[C@]43C)[C@@H]12`, the Activity result in the assay with A-375, in the assay with PC-3, in the assay with MCF7, in the assay on Bcap37 and in the assay with MGC-803 was “Dose-dependent effect” each time. In addition, the IC50 in the assay with A-375 was 9.5 µM; in assay [1], 5.7 µM; in the assay on MCF7, 6.6 µM; in the assay with Bcap37, 9.5 µM; in the assay on MGC-803, 6.3 µM.

For `C=C(C)[C@@H]1CC[C@]2(C(=O)OCCN3CCN(C(=O)c4cccc(F)c4)CC3)CC[C@]3(C)[C@H](CC[C@@H]4[C@@]5(C)CCC(=O)C(C)(C)[C@@H]5CC[C@]43C)[C@@H]12`, the Activity entry with A-375, with PC-3, in the assay on MCF7, in the assay with Bcap37 and with MGC-803 was “Dose-dependent effect” in each case. Further, the IC50 amounted to 7.6 µM with A-375; 6.8 µM in assay [1]; 5.4 µM with MCF7; 6.4 µM with Bcap37; 4.9 µM with MGC-803.
